MrgX1 antag = antagonists of human MrgX1 receptor. Q96LB2. MRGX1-HEK293 calcium flux, Fluo-4, BAM8-22 antagonism; hits give low values. B-score at 10 µM. 1.3% of 310,000 active;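 active = calcium-response B-score plate-corrected more than 3 library SD below zero, starting fluorescence within 5 deviations, no agonist response on first addition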;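 also: peak minus trough fluorescence over baseline after final BAM8-22 challenge near maximal dose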
RGS4 pot = RGS4 potentiation or activation; HEK293 M3R/inducible RGS4, carbachol calcium flux Fluo4; hits give low values; AID 463111; 0.92% of 310,000 active; B-score at 10 µM;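 active = B-score of the integrated calcium signal more than 4 SD below the library mean, with starting fluorescence not abnormally high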;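 also: negative B-score means reduced calcium response which marks RGS4 activation or potentiation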
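Assay system: Inducible-RGS4 HEK293 cells carrying M3 receptor | Schedule: Compound preincubation 20 min at room temperature before agonist | Signal: Kinetic calcium fluorescence imaging with Fluo4-AM dye, 2 µM | Read-out basis: B score from integrated fluorescence ratio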
MrgX1 PAM = human MrgX1 positive allosteric modulation, primary screen; Q96LB2; B-score at 10 µM; 0.63% of 310,000 active; MrgX1-HEK293, Fluo-4 calcium flux, FDSS; hits give high values;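 active = plate-corrected calcium response at least 3 library SD above typical, normal starting fluorescence, not activating the receptor alone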;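 also: compound read alongside a low EC10 to EC30 dose of BAM8-22 agonist; peak minus trough fluorescence over baseline measured at the second addition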
MrgX1 agonist = agonists of human MrgX1 receptor; MrgX1-HEK293 cells, Fluo-4 calcium fluorescence, agonist mode; hits give high values; AID 588627; 0.44% of 310,000 active; B-score at 10 µM; Q96LB2;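 active = calcium response B-score plate-corrected fluorescence ratio at least 3 library SD, with starting fluorescence B-score inside 5 SD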
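Material: HEK293 cells stably expressing human MrgX1 receptor | Quantity: 15,000 cells per well | Times: Cells plated overnight, dye loaded 0.5 h 37 °C, 0.5 h room temperature | Measured by: Kinetic Fluo-4 NW fluorescence of intracellular calcium | Control set: Positive and negative controls per plate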
RGS4 inh = inhibitors of human RGS4. AID 463165. B-score at 10 µM. HEK293 M3R/RGS4 inducible, Fluo-4 calcium flux; hits give high values; triggered by carbachol at its EC20. 0.45% of 310,000 active;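 active = B-score, a plate-corrected calcium signal, over three deviations above library mean, with baseline fluorescence within five deviations of library mean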;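 also: RGS4 expression induced by doxycycline in cells with stable M3 receptor; B-score is computed from the integrated fluorescence ratio over baseline after carbachol; higher B-score means a larger calcium signal and so more RGS4 inhibition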
Target sequence (P49798 whole entry, looked up): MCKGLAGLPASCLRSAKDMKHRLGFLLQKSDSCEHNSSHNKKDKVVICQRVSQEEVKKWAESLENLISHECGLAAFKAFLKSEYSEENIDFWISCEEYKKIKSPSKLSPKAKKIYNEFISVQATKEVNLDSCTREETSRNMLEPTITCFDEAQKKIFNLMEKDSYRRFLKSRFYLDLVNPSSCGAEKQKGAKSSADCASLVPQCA
MrgX1 ant reconf = human MrgX1 receptor antagonism, re-confirmation screen | shares compounds with MrgX1 antag | 19% of 2,300 active | MrgX1-HEK293, BAM8-22 calcium flux, Fluo-4; hits give low values | remaining BAM8-22 calcium response % of control (hits give low values), % at 10 µM | AID 602420;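 active = remaining agonist calcium response no higher than 100% minus 3 SD of agonist-only control wells, with starting fluorescence near control levels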;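 also: agonist BAM8-22 given at a near maximal EC90 to ECmax level; peak minus minimum fluorescence divided by baseline after agonist addition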
HEK293 Ca flux = MrgX1 antagonist counter-screen hit in parental HEK293 cells. Fluo-4 calcium fluorescence, FDSS. fluorescence ratio F(max-min)/F0 at 10 µM. shares compounds with MrgX1 antag. 2% of 4,000 active;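 active = duplicate-averaged calcium fluorescence ratio at least three times the standard deviation of buffer wells, a nonspecific response in parental cells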
HEK293 Ca counter = MrgX1 allosteric activator counter-screen hit in parental HEK293 cells | parental HEK293 calcium flux, Fluo-4 fluorescence ratio; hits give high values | fluorescence ratio F(max-min)/F0 at 10 µM | 0.4% of 4,000 active | shares compounds with MrgX1 antag | AID 624114;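 active = calcium fluorescence ratio, averaged over duplicates, at least 3 SD of the buffer-well ratio, meaning a nonspecific response in receptor-free cells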;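 also: untransfected parental HEK293 lacking MrgX1 used as counterscreen for MrgX1 allosteric activators; fluorescence change taken during the second addition on a kinetic imager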
HEK293 Ca cntr2 = activity in parental HEK293 cells lacking MrgX1 receptor; fluorescence ratio F(max-min)/F0 at 10 µM; shares compounds with MrgX1 antag; 8.7% of 4,000 active; Fluo-4 calcium fluorescence (FDSS); hits give high values;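 active = calcium fluorescence ratio at least three times the spread of buffer wells, meaning a non-specific response in parental cells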
Starred values were filed as active, the others as inactive; i = inactive; . = no result given. Compounds with a hit are over-represented: about 3.5% of the library has one in this group of screens.

SMILES	MrgX1 antag	RGS4 pot	MrgX1 PAM	MrgX1 agonist	RGS4 inh	MrgX1 ant reconf	HEK293 Ca flux	HEK293 Ca counter	HEK293 Ca cntr2
Cc1sc2nc(SCC(=O)N3CCOCC3)[nH]c(=O)c2c1-c1ccccc1	-5.1*	i	i	i	i	i	i	i	i
CCc1nnc(SCC(=O)Nc2ccc(N3CCOCC3)cc2)n1C	-5.6*	i	i	i	i	i	i	i	i
CCOC(=O)C1CCN(C(=O)c2sc3nc(-c4ccc(F)cc4)cn3c2C)CC1	-5.8*	i	i	i	i	i	i	i	i
O=C(O)COc1ccc(Cl)cc1CO	-4.7*	i	i	i	i	i	i	i	i
CCN(CC)CCN(C(=O)c1ccc2c(c1)CCCC2)c1nc2ccc(C)cc2s1	i	i	i	i	i	.	.	.	.
CCOc1ccc(N(Cc2cc3cc(C)ccc3[nH]c2=O)S(=O)(=O)c2ccccc2)cc1	i	i	i	i	i	.	.	.	.
COC(=O)[C@@H](NC(=O)NCCC1=CCCCC1)C(C)C	i	i	i	i	i	.	.	.	.
Cc1cccc(-n2cc(CNCCc3nc(C)cc(C)n3)c(-c3cccc(F)c3)n2)c1	i	i	i	i	i	.	.	.	.
CSc1nc(C)c(C(=O)C[n+]2ccc(C)cc2)cc1C#N	i	i	i	i	i	.	.	.	.
Nc1nc(/C=C/c2cccnc2)nc(-c2ccccc2O)n1	-4.8*	i	i	i	i	i	i	i	i
CC(C)(C)c1ccc(Oc2ccc(NC(=O)C3CC=CCC3C(=O)O)cc2)cc1 (stereo not given)	-9*	i	i	i	i	i	i	i	i
CNC(=O)COc1coc(CN2CCN(c3ccc(OC)cc3)CC2)cc1=O	i	i	i	i	i	.	.	.	.
O=C(Nc1cccc2c1CCCC2)c1ccncc1	-8.5*	i	i	i	i	i	i	i	i
COC(=O)c1ccc(COc2ccccc2/C=C(\C#N)C(=O)NC(C)C)cc1	i	i	i	i	i	.	.	.	.
O=C(NCc1ccccc1C(F)(F)F)C1CCC(=O)N(CCCc2ccccc2)C1 (stereo not given)	i	i	i	i	i	.	.	.	.
COc1ccc(NC(=O)c2nc[nH]c2C(=O)N2CCN(C(=O)OC(C)(C)C)CC2)cc1	-7.7*	i	i	i	i	i	i	i	i
CCC(C)n1nnc2c(=O)oc3ccccc3c21 (stereo not given)	-6.5*	i	i	i	i	i	i	i	i
CCO/C=N/Nc1nc(C(F)(F)F)nc2c1cnn2Cc1ccccc1	i	i	i	i	i	.	.	.	.
Cc1ccc(S(=O)(=O)c2cc3ccccc3nc2N)cc1	i	i	i	i	i	.	.	.	.
Cc1nc2cc(-c3cccs3)[nH]n2c(=O)c1C	-5.2*	i	i	i	i	i	i	i	i
COC(=O)C1CCN(S(=O)(=O)c2ccc(NC(C)=O)cc2)CC1	i	i	i	i	i	.	.	.	.
COCCC(=O)N1CCCC(CNS(=O)(=O)c2ccc(OC)cc2)C1 (stereo not given)	i	i	i	i	i	.	.	.	.
